Assay results: PubChem BioAssay AID1735 (Vanderbilt High Throughput Screening Facility, 2009)
Records with an inconclusive call do not appear. The source made the active and inactive calls.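 Rule for the calls: active = sigmoid dose curve converging in at least two of three replicates, including loose fits with few points beside the midpoint; inactive = curve converging in fewer than two replicates.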

tested on: HEK293 thallium flux, FluoZin-2 fluorescence, ouabain+bumetanide; test: native HEK Tl+ uptake potency with bumetanide block – HEK cells, counterscreen 2, counter-screen for KCC2 modulator project, dose response (AID 1735)
How it was run: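 Material: HEK cells | Buffer or medium: HBSS-HEPES plus ouabain and bumetanide | Also added: Thallium stimulus buffer at pH 7.3 | Doses: 11-point threefold dilution series, top dose 30 µM | Schedule: Overnight plating, 10–20 s after thallium read | Detection: Kinetic fluorescence of FluoZin-2 dye, loaded as 0.5 µM AM ester | Repeats: Triplicate, replicates fitted separately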

| SMILES | EC50 |
| --- | --- |
| O=C(NC(=S)Nc1ccc2c(c1)OCO2)c1ccc(Cl)cc1 | 0.0585 µM (inactive) |
| NC(=S)N=Nc1c(O)n(Cc2ccccc2)c2ccccc12 | 0.0883 µM (inactive) |
| CCOc1ccc2nc(SC3CC(=O)N(c4cccc(OC)c4)C3=O)sc2c1 (stereo not drawn) | 3.2 µM |
| S=C(NCCc1ccccc1)N/N=C/c1cccc(Cl)c1Cl | 14.3 µM (inactive) |
| O=[N+]([O-])c1ccc(-c2cn(-c3ccccc3F)c(=S)[nH]2)cc1 | 0.52 µM |
| COC(=O)[C@@H](NC(=O)O[C@@H]1C(=O)c2ccc(OC)cc2O[C@H]1c1cccc(C(F)(F)F)c1)C(C)C | 0.612 µM |
| COc1ccc(Cn2c(=S)[nH]c3ccccc32)cc1 | 0.397 µM |
| Cc1onc(-c2ccccc2Cl)c1C(=O)NC(=S)Nc1ccc(C(C)C)cc1 | 0.246 µM |
| Cc1nn(-c2nc3ccccc3[nH]2)c(N)c1-c1ccccc1 | 2.46 µM |
| O=C(NC(=S)Nc1nc(-c2cccc([N+](=O)[O-])c2)cs1)c1cc(Cl)ccc1Cl | 0.689 µM |
| NC(=S)N=Nc1c(O)n(Cc2ccc(F)cc2)c2ccccc12 | 2.2 µM |
| N=C1SCC(=O)N1c1ncc(Cc2cccc(Cl)c2)s1 | 3.03 µM |
| Cc1ccc(-c2n[nH]c(=S)n2/N=C/C=C\c2ccccc2[N+](=O)[O-])cc1 | 0.643 µM |
| CCOc1[nH]n(-c2ccccc2)c(=O)c1C=Nc1ccc(F)cc1F | 2.2 µM |
| CCOCCCNC(=O)c1ccc(-n2c(=S)[nH]c3ccccc3c2=O)cc1 | 24.2 µM (inactive) |
| COC(=O)c1sccc1NC(=S)OC | 1.58 µM |
| COc1ccc(N2C(=S)N=C(Nc3cccc(C)c3)C23CCCCC3)cc1 | 2.62 µM |
| CC(=O)c1cccc(NC(=S)NC(=O)c2ccc(C)cc2)c1 | 1.58 µM |
